From PubChem BioAssay
A number with no mark means an inactive call. Results filed as inconclusive are left out. Calls of active or inactive are those of the source.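 How the source made its calls, unless noted: active means inhibition over a set limit, the all-compound mean plus 3 SD, in both replicate runs; inconclusive means over that limit in just one replicate run; inactive means at or under that limit in both runs.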

Key:
[1] = OD615 S. cerevisiae growth inhibition, permissive medium, pilot counter-assay, permissive growth control for S. cerevisiae lifespan shortening project (AID 705;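 active means growth inhibition above 25% in both replicates, a cutoff set 3 SD above the mean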); conditions: OD615, 24 h, at 10 µM, stronger effect = higher value
Summary of the method: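 System: engineered DeaD yeast; Medium: permissive raffinose/galactose medium; Compound dosing: 10 µM single dose, 0.25% DMSO; Incubation: 4 h cell pre-growth, 24 h exposure at 30 °C; Technique: OD at 615 nm; Evaluation: growth inhibition from lowered OD615 after 24 h.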

[2] = Restrictive medium S. cerevisiae growth inhibition, OD615, pilot screen of yeast lifespan reduction project, restrictive growth control (AID 706;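 active means growth inhibition above a set limit, 3 SD over mean compound inhibition, in both replicates, cut at about 43% in these data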;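 further: modified DeaD lifespan yeast strain shifted to restrictive glucose medium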); conditions: OD615, 48 h, at 10 µM, stronger effect = higher value
Summary of the method: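 Material: modified S. cerevisiae; buffer or medium: CSMM-D glucose medium; doses: one concentration, 10 µM final, 0.25% DMSO; incubation: 48 h compound exposure at 30 °C; detection: optical density at 615 nm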

[3] = viability gain of MRP-1-high H69AR cells under doxorubicin, pilot screen, MRP-1 activator project, CellTiter-Glo, duplicate (AID 807;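 active means viability increase at or above a cutoff of the median across tested compounds plus 3 SD, cut at about 8.5% in these data, passing the limit was not always enough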;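 further: compound pretreatment 18-22 h then 72 h combined with doxorubicin; 0% = doxorubicin alone and 100% = vehicle without doxorubicin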); conditions: H69AR viability with doxorubicin, CellTiter-Glo luminescence; at 10 µM; stronger effect = higher value
[4] = growth suppression of beta-catenin knockout HCT116, pilot screen, human colon tumor cells (AID 823;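 active means cell viability at or below a set limit in both duplicate runs, the limit being the all-compound median minus 4 SD, cut at about 23% in these data, passing the limit was not always enough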;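 further: 0% = wells killed by 20 µM Hyamine and 100% = untreated DMSO cell wells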); conditions: CellTiter-Glo, 60 h, at 10 µM, stronger effect = lower value
[5] = growth suppression of PTEN-deleted HCT116, pilot screen, cell-based, HCT116 clonal line, CellTiter-Glo (AID 824;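 active means viability at or below 27.92% in each of two runs, the all-compound median minus 4 SD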;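 further: 0% = 20 µM Hyamine control and 100% = vehicle cell control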); conditions: 60 h, at 10 µM, stronger effect = lower value
[6] = inhibitors of the yeast RAM network, pilot screen, dse1pr::URA3 reporter, 5-FOA selection (AID 869);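 further: 0% = DMSO wells with no growth and 100% = 10 µM 1-NA-PP1 with full growth; RAM network block rescues cells from 5-FOA so hits raise OD615 growth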; conditions: S. cerevisiae dse1pr::URA3 5-FOA growth, OD615, 2 d; at 10 µM; stronger effect = higher value; strain carries analog-sensitive mutant Cbk1 kinase
[7] = RAM signaling pathway blockade in yeast – S. cerevisiae, Pdr1DBD-CYC8 efflux-inhibited sensitized strain, primary screen (AID 1298;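 active means RAM network inhibition above 8.4% in each of two replicates, 3 SD over the compound average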;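 further: 0% = DMSO untreated cells without growth and 100% = 10 µM 1-NA-PP1 full growth; higher means more yeast growth rescued from 5-FOA killing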); conditions: S. cerevisiae cbk1-as DSE1-URA3 strain, 5-FOA growth OD615, 2 d; at 50 µM; stronger effect = higher value

| Compound | growth inhibition [1] [%] | growth inhibition [2] [%] | viability increase [3] [%] | viability [4] | viability [5] | inhibition [6] [%] | RAM network inhibition [7] [%] |
| --- | --- | --- | --- | --- | --- | --- | --- |
| CC(=O)C1=C(C)NC(SCC(=O)c2ccc(C)cc2)=C(C#N)C1c1ccco1 (stereo not drawn) | -5.27 | 32.5 | -6.5 | 49.2% | 52.7% | 4.71 | 2.93 |
| Cc1noc(C)c1S(=O)(=O)N1CCC(C(=O)N2CCC(N3CCCCC3)CC2)CC1 | -7.79 | 2.65 | 0.18 | 101% | 102% | 1.78 | -0.93 |
| CC(=O)Nc1ccc(NC(=O)CSc2nccn2Cc2ccccc2)cc1 | -0.94 | 3.38 | -1.64 | 86.9% | 88.8% | -0.265 | 0.96 |
| O=C1CC(c2ccc(Cl)c(Cl)c2)CC(O)=C1C=NCCN1CCNCC1 (stereo not drawn) | -11.8 | -7.73 | -1.07 | 90.4% | 96.6% | 0.46 | -1.78 |
| Cc1cc(N2C(=O)C3C4c5ccccc5C(c5ccccc54)C3C2=O)no1 (stereo not drawn) | -9.23 | -12.7 | -2.14 | 80.2% | 90.7% | 0.02 | 5.19 |
| CCOc1ccc2nc(NC(=O)c3ccoc3C)sc2c1 | 1.53 | -12.2 | -6.35 | 19.1% (active) | 17.1% (active) | 1.03 | 2.4 |
| COc1ccc(S(=O)(=O)N2CCCN(S(=O)(=O)c3ccc(OC)cc3C)CC2)c(C)c1 | -12.6 | -4.12 | -6.52 | 87.2% | 84.7% | -0.105 | 3.22 |
| COc1cc(C2C(C#N)=C(C)NC3=C2C(=O)CC(C)(C)C3)ccc1OCCO (stereo not drawn) | -9.96 | -14.6 | -0.94 | 97.8% | 104% | 1.43 | 3.55 |
| Cn1c(C(=O)NCCc2ccsc2)cc2c(=O)n(C)c3ccccc3c21 | -13.2 | -8.68 | -4.49 | 105% | 92.2% | 2.64 | 4.41 |
| O=c1c2c3c(sc2nc2n1CCCCC2)CCCCC3 | -11.5 | -20.9 | 0.17 | 91.3% | 91.7% | 1.92 | 6.27 |
| O=C1NCCCC1C(=O)NCCNC(=O)C(F)(F)F (stereo not drawn) | -4.04 | -0.705 | -1.47 | 101% | 94.7% | 0.3 | 4.25 |
| CNC(=O)c1ccc2snnc2c1 | -8.38 | 5.12 | -1.54 | 107% | 97.9% | 0.52 | -0.47 |
| Brc1cccc(-c2nnc(SCc3ccon3)n2-c2ccccc2)c1 | -5.09 | 3.47 | -5.94 | 92.3% | 78.7% | 1.46 | 0.07 |
| O=C(CCn1c(=S)[nH]c2ccccc2c1=O)N1CCOCC1 | -0.255 | 9.25 | 0.5 | 105% | 103% | 0.715 | -0.13 |
| CCN(CC)CCNC(=O)c1cc2c(-c3ccc(Cl)cc3)nn(C)c2s1 | -4.4 | 2.85 | -8.35 | 2.18% (active) | 1.95% (active) | 0.905 | 4.19 |
| CCOC(=O)N1CCN(c2nc(=S)n(-c3ccccc3)c(C)c2C(C)=O)CC1 | 14.8 | 28.8 | -1.09 | 98.8% | 101% | 1.26 | 2.67 |
| CCCOC(=O)CC1C(=O)NCCN1Cc1ccccc1C (stereo not drawn) | -20.8 | -0.97 | -0.62 | 98.8% | 94.2% | 1.71 | 7.95 |
| COc1ccc(N(CC(=O)Nc2ccc3c(c2)OCO3)S(=O)(=O)c2ccccc2)c(OC)c1 | -7.79 | -13.1 | -2.07 | 71.8% | 75.6% | 2.93 | 9.79 |
| O=C(Nc1nnc(-c2ccc(Cl)cc2)o1)c1ccccc1Br | 0.92 | 20.1 | -3.81 | 68.8% | 60.9% | 0.69 | 1.62 |
| Cn1c(NC(=O)c2ccccc2F)cc(=O)n(C)c1=O | -0.14 | -2.47 | 0.23 | 101% | 106% | 0.595 | -1.63 |
| CC1(C)CC(=O)C2=C(C1)OC(N)=C(C#N)C2c1ccc(OC(=O)N2CCOCC2)cc1 (stereo not drawn) | -8.71 | -10.3 | -1.1 | 100% | 105% | 1.12 | 0.1 |
| Cc1ccccc1-n1nc(C(=O)O)c(C)c(C#N)c1=O | -3.86 | -6.29 | -0.28 | 97.8% | 98.6% | 2.41 | 3.52 |
| OCCCc1nc2n(n1)C(c1ccccc1)C=C(c1ccccc1)N2 (stereo not drawn) | -7.07 | 1.69 | -2.67 | 97.1% | 89.1% | 0.59 | 0.53 |
| Cc1ccc(Nc2cc(C)nc3nc(C)nn23)c(C)c1 | -9.53 | 8.84 | -3.9 | 95.1% | 96.9% | -0.02 | -0.78 |
